Test results as given in PubChem BioAssay.
Activity calls are given as the source filed them.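 Rule for the calls, unless noted: active = viability at or under a set limit in both replicates, limit being median viability minus 3 SD (cut at about 48% in these data, passing the limit was not always enough); inconclusive = at or under the limit in just one replicate; inactive = at or above the limit in both replicates.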

How the values were obtained:
[1] = reducers of endogenous Her2 protein level, primary screen, SKBR3 breast tumor cells, AlphaScreen, ATP viability (AID 461;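 active = Her2 level under about 52% in both replicate screens, with viability over 70% of control, limit read from the data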;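 for Her2 level: lower value means less Her2 protein in the cells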;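 for viability: percent of carrier control wells set as 100% viability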); settings: 18-24 h, measured here: SKBR3 viability, ATP luminescence, at 10 µM
[2] = target: Receptor tyrosine-protein kinase erbB-2 (Homo sapiens) (UniProt P04626); test: as above; settings: 18-24 h, at 10 µM, stronger effect = lower value
[3] = SK-BR-3 cell growth inhibitors, pilot screen, 24 h, human (AID 572;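 active = viability at or below 10% of carrier control in both of two separate runs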;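 note: compound exposure lasted between 18 and 24 h rather than exactly 24 h; 100% = carrier-treated control wells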); settings: SK-BR-3 viability, CellTiter-Glo luminescence, at 10 µM, stronger effect = lower value
[4] = HUVEC growth inhibition – cell-based, human, primary screen (AID 575;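 active = viability at or below 30% in both replicate assays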;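 note: 100% = median of untreated cell wells with 0.1% DMSO on each plate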); settings: HUVEC proliferation, CellTiter-Glo luminescence, 72 h; at 10 µM; stronger effect = lower value
Method in brief: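 material = primary HUVEC, no more than 12 passages | input = 1250 cells per well | controls = vehicle and MePR control wells | measured by = CTG luminescence | times = 72 h compound incubation | format = collagen-coated 384-well format | read-out = % viability vs DMSO wells | doses = single 10 µM dose, 0.1% DMSO, from 5x medium stock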

[5] = growth inhibitors of H69AR lung tumor, primary screen, human, duplicate replicates (AID 580); settings: H69AR lung tumor cells viability, ATP luminescence, 72 h; at 10 µM; stronger effect = lower value;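 note: 100% = mean luminescence of untreated wells and 0% = no signal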
[6] = reversal of MRP1-mediated doxorubicin resistance, pilot screen, H69AR cells, doxorubicin co-treatment (AID 601;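 active = viability loss from added drug above about 55%, and viability with drug at most 40%, in both replicates, limit read from the data, passing the limit was not always enough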); settings: CellTiter-Glo, 72 h, at 10 µM; for differential viability (reversal): stronger effect = higher value
[7] = 384-well plate pilot, post-Golgi transport modulator project, inhibition of yeast transport mutant growth (AID 636; in the data active = inhibition above about 31%); settings: absorbance 615 nm, about 18 h, stronger effect = higher value
[8] = growth suppression of yeast trafficking mutant, preliminary HTS, modulators of trafficking downstream of Golgi apparatus project, 1536-format plate, OD 615 nm (AID 637; in the data active = inhibition above about 30%); settings: yeast transport mutant growth, absorbance 615 nm, 18 h; stronger effect = higher value
[9] = H69AR cells + 2 uM doxorubicin, measured here: viability with 2 uM doxorubicin, stronger effect = lower value
[10] = H69AR cells, compound alone cytotoxicity

Sequence of Receptor tyrosine-protein kinase erbB-2 (Homo sapiens) (P04626 whole entry, looked up): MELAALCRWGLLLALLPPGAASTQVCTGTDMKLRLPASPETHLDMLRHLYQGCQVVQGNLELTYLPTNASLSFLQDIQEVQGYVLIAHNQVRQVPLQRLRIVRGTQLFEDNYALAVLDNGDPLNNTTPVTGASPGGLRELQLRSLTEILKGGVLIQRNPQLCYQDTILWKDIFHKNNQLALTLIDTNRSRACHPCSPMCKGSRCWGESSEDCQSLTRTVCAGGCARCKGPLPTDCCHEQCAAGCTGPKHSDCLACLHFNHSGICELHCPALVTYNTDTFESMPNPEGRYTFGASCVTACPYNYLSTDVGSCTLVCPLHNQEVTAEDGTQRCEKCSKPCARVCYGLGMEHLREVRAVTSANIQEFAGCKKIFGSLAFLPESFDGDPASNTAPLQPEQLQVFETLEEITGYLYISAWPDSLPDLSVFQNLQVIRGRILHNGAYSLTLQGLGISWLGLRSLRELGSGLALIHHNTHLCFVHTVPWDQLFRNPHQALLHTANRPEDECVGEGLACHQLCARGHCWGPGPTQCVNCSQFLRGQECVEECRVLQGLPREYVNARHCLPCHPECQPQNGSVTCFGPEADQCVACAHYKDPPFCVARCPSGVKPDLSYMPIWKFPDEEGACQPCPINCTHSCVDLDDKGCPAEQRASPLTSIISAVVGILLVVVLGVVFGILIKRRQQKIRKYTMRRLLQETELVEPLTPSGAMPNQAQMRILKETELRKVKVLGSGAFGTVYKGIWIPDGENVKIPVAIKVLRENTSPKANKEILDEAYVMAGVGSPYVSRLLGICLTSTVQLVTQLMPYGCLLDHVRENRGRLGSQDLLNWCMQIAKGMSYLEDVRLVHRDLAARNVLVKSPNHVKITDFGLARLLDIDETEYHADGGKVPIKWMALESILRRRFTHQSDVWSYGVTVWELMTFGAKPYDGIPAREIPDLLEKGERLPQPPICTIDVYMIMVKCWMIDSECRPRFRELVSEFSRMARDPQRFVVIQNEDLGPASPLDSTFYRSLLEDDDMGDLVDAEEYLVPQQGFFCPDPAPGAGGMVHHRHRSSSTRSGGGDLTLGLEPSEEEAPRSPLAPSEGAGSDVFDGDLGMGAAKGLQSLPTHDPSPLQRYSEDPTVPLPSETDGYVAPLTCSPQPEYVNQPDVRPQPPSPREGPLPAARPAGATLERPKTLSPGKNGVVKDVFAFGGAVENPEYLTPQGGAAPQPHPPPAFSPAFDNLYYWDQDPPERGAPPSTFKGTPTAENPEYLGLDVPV

Structure (SMILES)	viability [1] [%]	Her2 level [2]	viability [3]	viability [4]	viability [5]	differential viability (reversal) ([6]; H69AR cells + 2 uM doxorubicin)	viability [6, 9] [%]	viability [6, 10] [%]	inhibition [7]	inhibition [8]
COc1ccccc1N1CC(C(=O)Nc2cccc(C(=O)O)c2)CC1=O (stereo not given)	98	103% (inactive)	98% (inactive)	95.4% (inactive)	94.1% (inactive)	-5.46% (inactive)	99.6	94.1	3.07% (inactive)	-7.58% (inactive)
O=C1CC(C2CCCO2)C(=O)N1Cc1ccccc1 (stereo not given)	98	94% (inactive)	98% (inactive)	90.2% (inactive)	103% (inactive)	3.39% (inactive)	99.4	103	-6.08% (inactive)	-0.66% (inactive)
CCOC(=O)C1CCCN(C(=O)c2cc3c(C)nc4ccccc4c3o2)C1 (stereo not given)	86	99% (inactive)	86% (inactive)	71.7% (inactive)	74.7% (inactive)	38.5% (inactive)	36.2	74.7	-1.87% (inactive)	16.7% (inactive)
CCOC(=O)c1cnn(-c2cc(C)nc3c(-c4ccccc4)c(C)nn23)c1N	120	89% (inactive)	120% (inactive)	84.2% (inactive)	89.4% (inactive)	15.7% (inactive)	73.7	89.4	-3.77% (inactive)	-5.56% (inactive)
O=C1CCn2nc(-c3ccc(Cl)cc3)cc2N1	106	96% (inactive)	106% (inactive)	31.3% (inactive)	97.8% (inactive)	5.93% (inactive)	91.8	97.8	-2.18% (inactive)	1.83% (inactive)
CCCNC(=O)c1ccccc1C(=O)NCCC	93.5	88.5% (inactive)	93.5% (inactive)	103% (inactive)	90.5% (inactive)	-4.96% (inactive)	95.5	90.5	4.16% (inactive)	18.9% (inactive)
COc1ccc(OC)c(C2=NOC(C(=O)Nc3cccnc3)C2)c1 (stereo not given)	78.5	82% (inactive)	78.5% (inactive)	102% (inactive)	88.9% (inactive)	5.72% (inactive)	83.2	88.9	-1.97% (inactive)	1.09% (inactive)
CCSCCC(NC1=CC(=O)CC(C)(C)C1)C(=O)O (stereo not given)	92	89% (inactive)	92% (inactive)	116% (inactive)	101% (inactive)	5.77% (inactive)	94.8	101	1.58% (inactive)	-3.45% (inactive)
COc1cccc(C(=O)NCc2nnc(SCC(=O)Nc3nccs3)n2-c2ccccc2)c1	101	108% (inactive)	101% (inactive)	92.9% (inactive)	97.9% (inactive)	-3.27% (inactive)	101	97.9	-2.18% (inactive)	1.17% (inactive)
COC(=O)c1ccc(COc2ncnc3c(Cl)cc(Cl)cc23)o1	102	100% (inactive)	102% (inactive)	95.4% (inactive)	85.9% (inactive)	18.5% (inactive)	67.4	85.9	-8.16% (inactive)	-2.73% (inactive)
Cc1noc(C)c1S(=O)(=O)N1CCC(C(=O)Nc2ccccn2)CC1	98	81% (inactive)	98% (inactive)	105% (inactive)	89.5% (inactive)	6.2% (inactive)	83.3	89.5	-2.11% (inactive)	0.48% (inactive)
Cc1nc(SCCC(=O)O)c2ccccc2n1	98	108% (inactive)	98% (inactive)	88.4% (inactive)	85.9% (inactive)	1.88% (inactive)	84	85.9	-0.26% (inactive)	-0.5% (inactive)
CCOCCc1nnc(NC(=O)c2ccc(OC)c(OC)c2)s1	107	86% (inactive)	107% (inactive)	62.8% (inactive)	94.4% (inactive)	-1.97% (inactive)	96.4	94.4	-6.4% (inactive)	-3.39% (inactive)
Cn1c(CCCNC(=O)c2ccccc2)nc2ccccc21	112	83% (inactive)	112% (inactive)	103% (inactive)	100% (inactive)	18.6% (inactive)	81.7	100	-8.65% (inactive)	-1.83% (inactive)
CC(C)[C@H](NC(=O)OC(C)(C)C)c1nnc(SCc2cccc(F)c2)o1	90	120% (inactive)	90% (inactive)	107% (inactive)	96.4% (inactive)	-1.12% (inactive)	97.5	96.4	0.13% (inactive)	0% (inactive)
COc1ccc2oc(=O)c(C(=O)N3CCN(c4ccccc4F)CC3)cc2c1	97.5	95.5% (inactive)	97.5% (inactive)	108% (inactive)	88.1% (inactive)	-9.48% (inactive)	97.6	88.1	-6.4% (inactive)	-3.65% (inactive)
NC(=O)C1CCN(CC(=O)N2c3ccccc3CCc3ccccc32)CC1	117	114% (inactive)	117% (inactive)	103% (inactive)	93.9% (inactive)	1.55% (inactive)	92.3	93.9	-5.53% (inactive)	5.25% (inactive)
O=c1[nH]cnc2c1nc(SCc1ccccc1)n2C1OC(CO)C(O)C1O (stereo not given)	94.5	88% (inactive)	94.5% (inactive)	92.4% (inactive)	101% (inactive)	8.52% (inactive)	92.2	101	-5.54% (inactive)	4.6% (inactive)
COc1cc(OC)cc(C(=O)NCc2n[nH]c(=S)n2-c2ccccc2OC)c1	97	88% (inactive)	97% (inactive)	109% (inactive)	89.4% (inactive)	0.11% (inactive)	89.3	89.4	-7.16% (inactive)	-1.33% (inactive)
C=CCOc1nc2c(c(=O)n(C)c(=O)n2C)n1C	96.5	100% (inactive)	96.5% (inactive)	90.9% (inactive)	94.4% (inactive)	12.4% (inactive)	82	94.4	-3.25% (inactive)	1.33% (inactive)
CCCn1c(NC(=O)C2COc3ccccc3O2)nc2ccccc21 (stereo not given)	99.5	90% (inactive)	99.5% (inactive)	66.1% (inactive)	67.8% (inactive)	-13.7% (inactive)	81.6	67.8	-3.47% (inactive)	5.74% (inactive)
CCn1c(SCC(=O)c2ccc(OC)cc2)nnc1C(C)NC(=O)c1ccc(OC)cc1 (stereo not given)	93	106% (inactive)	93% (inactive)	85.7% (inactive)	88.2% (inactive)	-3.72% (inactive)	91.9	88.2	-1.2% (inactive)	-8.41% (inactive)
Cc1noc(C)c1COc1cccc(C(=O)Nc2ccc(C#N)cc2)c1	96	90% (inactive)	96% (inactive)	68% (inactive)	68.9% (inactive)	-10.6% (inactive)	79.6	68.9	-2.99% (inactive)	-6.67% (inactive)
O=C(CSc1nnc2scc(-c3ccccc3)n12)N1CCN(Cc2ccccc2)CC1	89	97.5% (inactive)	89% (inactive)	103% (inactive)	78.5% (inactive)	8.52% (inactive)	70	78.5	-5.66% (inactive)	-0.32% (inactive)
CCC(=O)Nc1c(C#N)c2nc3ccccc3nc2n1-c1ccccc1C	95	82.5% (inactive)	95% (inactive)	99.2% (inactive)	87.5% (inactive)	-3.52% (inactive)	91	87.5	-5.2% (inactive)	8.85% (inactive)
O=C(CN1CCCC1)Nc1ccc(NC(=O)Nc2ccccc2)cc1	92.5	110% (inactive)	92.5% (inactive)	75.3% (inactive)	95.3% (inactive)	0.39% (inactive)	94.9	95.3	0% (inactive)	-6.39% (inactive)
COc1cc(CC(=O)NCc2ccc3c(c2)OCO3)cc(OC)c1OC	99	78.5% (inactive)	99% (inactive)	85.9% (inactive)	95.8% (inactive)	9.63% (inactive)	86.2	95.8	-1.84% (inactive)	3.45% (inactive)
O=C(CSc1nnc(Cn2cnc3ccccc32)o1)c1ccccc1	124	86.5% (inactive)	124% (inactive)	61.8% (inactive)	73.3% (inactive)	-9.91% (inactive)	83.2	73.3	-6.84% (inactive)	3.49% (inactive)
